The values that follow come from ChEMBL document CHEMBL3751676, “Combating P-glycoprotein-mediated multidrug resistance with 10-O-phenyl dihydroartemisinin ethers in MCF-7 cells” (Eur J Med Chem, 2016).

Series [1] deals with T1, MDR1 (ABCB1) (Homo sapiens, UniProt P08183). As to the kind of experiment: Activity at MDR1 (unknown origin) expressed in MDCK cells assessed as permeability across apical to basolateral after 90 mins by LC-MS/MS analysis. It is filed as ADME, cell-based.
The next series relates to NCI/ADR-RES. The series can be described thus: Selectivity index, ratio of GI50 for human MCF7 cells to GI50 for human MCF7/ADR cells. It is filed as functional.
The nature of series [2]: Permeability across basolateral to apical side in MDCK cells after 90 mins by LC-MS/MS analysis. It is filed as ADME, cell-based, Canis lupus familiaris. As to conditions: dog. The gist of the method: (§1)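 Wild-type MDCK cells on Transwell filters. Transport was run in HBSS pH 7.4 at 37 °C in A-B and B-A directions, and plates were separated after 90 min incubation. Efflux ratio is Papp(B-A)/Papp(A-B). Papp is reported as "<" when receiver concentrations were below the quantitation limit.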

Another series has as its system MCF7. As to the kind of experiment: Antiproliferative activity against human MCF7 cells after 96 hrs by MTT assay. To be noted: MCF7, 96 h. The format is functional. Summed up:
(§2)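 MTT: cells seeded at 1.5-4.0 × 10^4 cells/mL and incubated overnight at 37 C, then exposed to 5-9 concentrations (DMSO stocks diluted in growth medium; final DMSO ≤0.5%) for 96 h. MTT added at 0.5 mg/mL for a further 4 h at 37 C and the formazan dissolved. Inhibition calculated relative to control; GI50 estimated by curve fitting; 3-5 repeats, mean ± SD.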
Background: Tetrazolium assays rely on reduction of a dye to a coloured formazan, in cell work by metabolically active cells.

The nature of series [3]: Antiproliferative activity against human MCF7/ADR cells after 96 hrs by MTT assay. It is filed as functional. As to conditions: NCI/ADR-RES. Summed up: as §2
In series [4] the target is T1, MDR1 (ABCB1). As to the kind of experiment: Activity at MDR1 (unknown origin) expressed in MDCK cells assessed as permeability across basolateral to apical after 90 mins by LC-MS/MS analysis. The format is ADME, cell-based.
The nature of series [5]: Permeability across apical to basolateral side in MDCK cells after 90 mins by LC-MS/MS analysis. The format is ADME, cell-based, Canis lupus familiaris. To be noted: dog. The gist of the method:
as §1

The nature of series [6]: Efflux ratio of permeability across basolateral to apical side over apical to basolateral side in MDCK cells. The format is ADME, cell-based, Canis lupus familiaris. To be noted: dog. The gist of the method: as §1
Series [7] deals with T1, MDR1 (ABCB1). As to the kind of experiment: Activity at MDR1 (unknown origin) expressed in MDCK cells assessed as efflux ratio of permeability across basolateral to apical side over apical to basolateral side. The format is ADME, cell-based.

Structures are written as SMILES.

T1 sequence (P08183 whole entry): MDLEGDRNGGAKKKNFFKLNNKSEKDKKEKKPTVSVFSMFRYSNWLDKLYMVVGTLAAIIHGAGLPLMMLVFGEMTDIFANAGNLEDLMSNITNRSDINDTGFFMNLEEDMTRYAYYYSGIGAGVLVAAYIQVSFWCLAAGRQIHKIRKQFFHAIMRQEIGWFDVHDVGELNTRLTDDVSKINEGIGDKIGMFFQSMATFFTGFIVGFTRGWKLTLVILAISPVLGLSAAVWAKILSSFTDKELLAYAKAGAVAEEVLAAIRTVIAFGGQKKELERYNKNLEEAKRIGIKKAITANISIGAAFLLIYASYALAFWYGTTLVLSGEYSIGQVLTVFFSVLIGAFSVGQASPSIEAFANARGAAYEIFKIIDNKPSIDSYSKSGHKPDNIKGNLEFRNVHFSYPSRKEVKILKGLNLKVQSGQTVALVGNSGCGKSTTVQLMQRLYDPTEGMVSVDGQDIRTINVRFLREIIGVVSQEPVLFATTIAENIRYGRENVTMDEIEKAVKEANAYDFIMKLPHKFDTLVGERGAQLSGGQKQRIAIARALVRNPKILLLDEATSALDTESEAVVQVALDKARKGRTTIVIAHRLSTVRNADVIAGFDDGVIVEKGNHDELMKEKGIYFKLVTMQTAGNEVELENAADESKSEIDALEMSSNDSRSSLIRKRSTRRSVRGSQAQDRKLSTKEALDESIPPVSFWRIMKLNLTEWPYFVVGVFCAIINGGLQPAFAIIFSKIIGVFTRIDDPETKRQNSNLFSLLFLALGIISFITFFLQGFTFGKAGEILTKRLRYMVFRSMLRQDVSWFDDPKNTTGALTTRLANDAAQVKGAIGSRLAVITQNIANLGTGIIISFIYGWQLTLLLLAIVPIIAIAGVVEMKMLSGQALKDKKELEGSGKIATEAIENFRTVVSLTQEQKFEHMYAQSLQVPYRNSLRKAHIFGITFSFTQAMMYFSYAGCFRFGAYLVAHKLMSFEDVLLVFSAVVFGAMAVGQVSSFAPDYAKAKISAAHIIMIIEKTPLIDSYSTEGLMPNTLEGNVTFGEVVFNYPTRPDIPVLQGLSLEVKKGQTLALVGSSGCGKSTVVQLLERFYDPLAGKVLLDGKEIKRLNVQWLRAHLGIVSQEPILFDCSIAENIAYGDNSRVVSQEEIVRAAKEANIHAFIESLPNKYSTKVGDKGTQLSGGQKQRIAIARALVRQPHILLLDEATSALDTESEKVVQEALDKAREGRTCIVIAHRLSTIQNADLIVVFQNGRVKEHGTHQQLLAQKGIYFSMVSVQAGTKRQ

As usually defined, the Papp A→B is how fast a substance crosses the layer from the apical side. As usually defined, the Papp B→A is how fast a substance crosses the layer from the basolateral side. By GI50 is commonly meant the concentration at which growth is held to half of that of the control. A low value points to more potent growth inhibition. For the compound `C[C@H]1[C@@H](Oc2ccc(CN3CCN(c4ccc(F)cc4)CC3)cc2)O[C@@H]2O[C@@]3(C)CC[C@H]4[C@H](C)CC[C@@H]1[C@@]24OO3`, the Papp A→B at 1.5 h at MDR1 (ABCB1) [1] is below 1.34 ×10⁻⁶ cm/s; in series [5], below 1.33 ×10⁻⁶ cm/s. In addition, the RatioGI50 in the series with NCI/ADR-RES turned out to be 21.2. The Papp B→A at 1.5 h in series [2] was below 0.83 ×10⁻⁶ cm/s; on MDR1 (ABCB1) [4] it was below 0.85 ×10⁻⁶ cm/s. The concentration for 50% growth inhibition (GI50) came out at 530 nM in the series with MCF7 and 25 nM in series [3].
The efflux ratio is a quotient of directional permeabilities that is used to spot active efflux. Take `COCCc1ccc(OCC(O)CNC(C)C)cc1` (stereo not drawn) [METOPROLOL]: the apical-to-basolateral permeability (Papp A→B) at 1.5 h on MDR1 (ABCB1) [1] stood at 22.2 ×10⁻⁶ cm/s; in [5], 24.3 ×10⁻⁶ cm/s. The values for the efflux ratio (in series [6]; on MDR1 (ABCB1) [7]) were 0.76 and 1.07, respectively. Moreover, the Papp B→A at 1.5 h in series [2] was 18.5 ×10⁻⁶ cm/s; at MDR1 (ABCB1) [4] it was 23.7 ×10⁻⁶ cm/s.
As to `C[C@H]1[C@@H](Oc2ccc(CC(=O)N3CCN(c4ccccn4)CC3)cc2)O[C@@H]2O[C@@]3(C)CC[C@H]4[C@H](C)CC[C@@H]1[C@@]24OO3`, the RatioGI50 in the series on NCI/ADR-RES is recorded as 12. Besides, the concentration for 50% growth inhibition (GI50) with MCF7 stood at 960 nM; in [3] it was 80 nM.
On to `C[C@H]1[C@@H](Oc2ccc(CC(=O)N3CCN(c4ccccc4)CC3)cc2)O[C@@H]2O[C@@]3(C)CC[C@H]4[C@H](C)CC[C@@H]1[C@@]24OO3`, for which, in the series with NCI/ADR-RES, the RatioGI50 is 4.78. Also, the concentration for 50% growth inhibition (GI50) with MCF7 turned out to be 430 nM; in series [3], 90 nM.
Take `C[C@H]1[C@@H](Oc2ccc(CN3CCN(c4ccccn4)CC3)cc2)O[C@@H]2O[C@@]3(C)CC[C@H]4[C@H](C)CC[C@@H]1[C@@]24OO3`: the RatioGI50 with NCI/ADR-RES turned out to be 3.09. The concentration for 50% growth inhibition (GI50) with MCF7 was 170 nM; in series [3], 55 nM.
Taken in the same sequence, the figures for `COc1ccccc1N1CCN(Cc2ccc(O[C@H]3O[C@@H]4O[C@@]5(C)CC[C@H]6[C@H](C)CC[C@@H]([C@H]3C)[C@@]46OO5)cc2)CC1` were 3.87, 580 nM and 150 nM.
Take `C[C@H]1[C@@H](O)O[C@@H]2O[C@@]3(C)CC[C@H]4[C@H](C)CC[C@@H]1[C@@]24OO3` [ARTENIMOL]: the results for the Papp A→B at 1.5 h (on MDR1 (ABCB1) [1]; in series [5]) were 28 ×10⁻⁶ cm/s and 31.4 ×10⁻⁶ cm/s, respectively. Besides, in the series on NCI/ADR-RES, the RatioGI50 is 10. For the same compound, the efflux ratio in series [6] was 0.8; on MDR1 (ABCB1) [7], 0.89. Besides, the results for the Papp B→A at 1.5 h (in series [2]; at MDR1 (ABCB1) [4]) were 25.1 ×10⁻⁶ cm/s and 24.9 ×10⁻⁶ cm/s, respectively. Besides, the figures for the concentration for 50% growth inhibition (GI50) (with MCF7; in series [3]) were 33200 nM and 3320 nM, respectively.
For `C=C[C@H]1C[N@@]2CC[C@H]1C[C@@H]2[C@@H](O)c1ccnc2ccc(OC)cc12` [QUINIDINE], the apical-to-basolateral permeability (Papp A→B) at 1.5 h was 4.37 ×10⁻⁶ cm/s on MDR1 (ABCB1) [1] and 9.98 ×10⁻⁶ cm/s in [5]. The efflux ratio in [6] is 2.34; on MDR1 (ABCB1) [7], 7.81. The Papp B→A at 1.5 h in [2] was 23.4 ×10⁻⁶ cm/s; at MDR1 (ABCB1) [4], 34.1 ×10⁻⁶ cm/s.
On to `COc1cccc2c1C(=O)c1c(O)c3c(c(O)c1C2=O)C[C@@](O)(C(=O)CO)C[C@@H]3O[C@H]1C[C@H](N)[C@H](O)[C@H](C)O1.Cl` [DOXORUBICIN HYDROCHLORIDE], for which the RatioGI50 in the series on NCI/ADR-RES stood at 0.1. Moreover, the GI50 with MCF7 is 54 nM; in series [3], 520 nM.
Taken in the same sequence, the figures for `COc1ccccc1N1CCN(C(=O)Cc2ccc(O[C@H]3O[C@@H]4O[C@@]5(C)CC[C@H]6[C@H](C)CC[C@@H]([C@H]3C)[C@@]46OO5)cc2)CC1` were 10.93, 470 nM and 43 nM.
Taken in the same sequence, the figures for `C[C@H]1[C@@H](Oc2ccc(/C=C/C(=O)N3CCN(c4ccccn4)CC3)cc2)O[C@@H]2O[C@@]3(C)CC[C@H]4[C@H](C)CC[C@@H]1[C@@]24OO3` were 2.64, 290 nM and 110 nM.
In the same order, the values of `C[C@H]1[C@@H](Oc2ccc(CC(=O)N3CCN(c4cccc(C(F)(F)F)c4)CC3)cc2)O[C@@H]2O[C@@]3(C)CC[C@H]4[C@H](C)CC[C@@H]1[C@@]24OO3` are 6.34, 260 nM and 41 nM.
Regarding `C[C@H]1[C@@H](Oc2ccc(CN3CCN(c4cccc(C(F)(F)F)c4)CC3)cc2)O[C@@H]2O[C@@]3(C)CC[C@H]4[C@H](C)CC[C@@H]1[C@@]24OO3`, the RatioGI50 in the series with NCI/ADR-RES is reported as 6.67. In addition, the GI50 in the series with MCF7 worked out at 220 nM; in [3] it was 33 nM.
On to `C[C@H]1[C@@H](Oc2ccc(CN3CCN(c4ccccc4)CC3)cc2)O[C@@H]2O[C@@]3(C)CC[C@H]4[C@H](C)CC[C@@H]1[C@@]24OO3`, for which the RatioGI50 in the series with NCI/ADR-RES is given as 11.43. Moreover, the concentration for 50% growth inhibition (GI50) in the series with MCF7 came to 240 nM; in [3], 21 nM.
In the same order, the values of `C[C@H]1[C@@H](Oc2ccc(C(=O)N3CCN(c4ccccc4)CC3)cc2)O[C@@H]2O[C@@]3(C)CC[C@H]4[C@H](C)CC[C@@H]1[C@@]24OO3` are 1.33, 100 nM and 75 nM.
On to `COc1ccccc1N1CCN(C(=O)/C=C/c2ccc(O[C@H]3O[C@@H]4O[C@@]5(C)CC[C@H]6[C@H](C)CC[C@@H]([C@H]3C)[C@@]46OO5)cc2)CC1`, for which, in the series on NCI/ADR-RES, the RatioGI50 is recorded as 4.52. In addition, the GI50 in the series with MCF7 was determined as 140 nM; in series [3] it was 31 nM.
In the same order, the values of `C[C@H]1[C@@H](Oc2ccc(/C=C/C(=O)N3CCN(c4ccc(F)cc4)CC3)cc2)O[C@@H]2O[C@@]3(C)CC[C@H]4[C@H](C)CC[C@@H]1[C@@]24OO3` are 8.57, 270 nM and 38 nM.
In the same order, the values of `C[C@H]1[C@@H](Oc2ccc(/C=C/C(=O)N3CCN(c4ccccc4)CC3)cc2)O[C@@H]2O[C@@]3(C)CC[C@H]4[C@H](C)CC[C@@H]1[C@@]24OO3` are 2.16, 110 nM and 51 nM.
Taken in the same sequence, the figures for `C[C@H]1[C@@H](Oc2ccc(CC(=O)N3CCN(c4ccc(F)cc4)CC3)cc2)O[C@@H]2O[C@@]3(C)CC[C@H]4[C@H](C)CC[C@@H]1[C@@]24OO3` were 7.11, 290 nM and 44 nM.
